CDK5 p35 inh: inhibitors of human CDK5/p35 kinase. Q00535+Q15078. Recombinant CDK5/p35, ADP-Glo luminescence, 60 min. inhibition, % at 10 µM. hit rate 0.01% among 330,000;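 active = highest replicate inhibition of at least 50% and at least 75% of replicates reaching 50%; inconclusive = only one of the two criteria met; inactive = both criteria failed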;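 also: plate controls were DMSO neutral control for no effect and GW8510 at 10 µM for full effect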
Target sequence (Q00535 whole entry, looked up): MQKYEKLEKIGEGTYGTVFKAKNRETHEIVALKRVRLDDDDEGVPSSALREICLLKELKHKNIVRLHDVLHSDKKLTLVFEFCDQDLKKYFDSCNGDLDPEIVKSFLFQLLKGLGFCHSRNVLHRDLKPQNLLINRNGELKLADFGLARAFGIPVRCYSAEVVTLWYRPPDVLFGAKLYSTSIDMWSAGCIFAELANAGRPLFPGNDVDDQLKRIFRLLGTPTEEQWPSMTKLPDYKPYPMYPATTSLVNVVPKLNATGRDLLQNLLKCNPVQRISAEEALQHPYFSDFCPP
Target sequence (Q15078 whole entry, looked up): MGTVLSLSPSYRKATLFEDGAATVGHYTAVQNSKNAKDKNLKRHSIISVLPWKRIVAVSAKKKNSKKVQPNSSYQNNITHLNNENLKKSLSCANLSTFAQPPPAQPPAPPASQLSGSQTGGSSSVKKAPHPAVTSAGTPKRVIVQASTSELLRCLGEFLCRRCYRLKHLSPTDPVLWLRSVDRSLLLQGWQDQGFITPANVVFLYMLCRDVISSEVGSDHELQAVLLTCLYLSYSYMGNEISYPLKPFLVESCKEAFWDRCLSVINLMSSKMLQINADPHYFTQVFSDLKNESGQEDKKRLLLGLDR
SR-BI DiI inh: inhibitors of mouse SR-BI mediated HDL lipid uptake; ldlA[mSR-BI] CHO cells, DiI-HDL uptake fluorescence, 3 h; hit rate 0.96% among 320,000; inhibition, % at 12.5 µM; Q61009;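 active = mean replicate inhibition of at least 70% and a set share of replicates each scoring 70 or more; inconclusive = meets just one of the two criteria; inactive = fails both criteria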;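 also: 0% = median of neutral control wells and 100% = median of positive control wells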
dFosB act: enhances mouse delta FosB homodimer DNA binding; AID 493131; hit rate 0.99% among 340,000; P13346; activation, % at 25 µM; purified delta FosB, TAMRA-CDK5 oligo fluorescence polarization; percent of positive-control signal above neutral wells;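 active = mean activation above about 17%, with every replicate also reaching it, limit read from the data, passing the limit was not always enough; inconclusive = only one of the two conditions met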
SR-BI uptake up: activators of SR-BI mediated HDL lipid uptake; CHO ldlA[mSR-BI] cells, DiI-HDL uptake fluorescence, 3 h; 100 = double the neutral-control signal; activation, % at 12.5 µM; hit rate 0.096% among 320,000; AID 504775;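 active = mean replicate activation of at least 60% and every replicate at or above 60%; inconclusive = mean or all-replicate condition met, but not both; inactive = mean below 60% and not all replicates reaching 60%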;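 also: 0% = median plate neutral-control signal and 100% = twice that signal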
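Test system: SR-BI-overexpressing, LDLR-lacking CHO cells; Also added: labelled HDL, 10 µg/mL; Measured by: bottom-read cell fluorescence after medium removal, ex 550/em 595 nm; Timing: 3 h uptake period with compound, 37 °C; Buffer or medium: F12, 0.5% BSA, 25 mM HEPES; Doses: single compound concentration, delivered by pin transfer.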
* hit, by the source's call; ? = inconclusive; / = not tested or not shown. Sampled rows, rich in hits. Any-hit rate of the full collection: about 2%.

SMILES	CDK5 p35 inh	SR-BI DiI inh	dFosB act	SR-BI uptake up
COc1cc2nc(N3CCN(C(=O)[C@H]4COc5ccccc5O4)CC3)nc(N)c2cc1OC	-0.1	-7.4	-0.9	7.4
CCC(CO)[n+]1c(C)cc(/C=C2\Sc3ccccc3N2Cc2ccccc2)cc1C (stereo not drawn)	2.0	47.8	23.8*	-47.8
COc1ccc2c(c1)c(CCNNC(=O)C(C)(C)C)c(C)n2C(=O)c1ccc(Cl)cc1	-1.5	58.2	6.4	-58.2
CCOc1ccc(C(=O)Nc2c3c(nn2C(C)(C)C)CSC3)cc1OCC	-0.4	75.3*	-10.1	-75.3
CCOC(=O)c1oc2ccccc2c1NC(=O)c1cccc(OC)c1OC	1.6	76.7*	-14.5	-76.6
O=[N+]([O-])c1cccc(/C=C2\CCC(/C=N/Nc3ccc4ccccc4n3)=C2N2CCOCC2)c1	1.4	88.4*	-3.3	-88.4
O=S(=O)(c1ccccc1)c1cnc(-c2ccccc2)nc1N1CCCC1	0.6	85.2*	-7.6	-85.2
CCCn1nc(C(=O)Nc2ccc(S(=O)(=O)Nc3nccs3)cc2)c2ccccc2c1=O	7.3	13.5	-7.1	-13.5
COc1ccc(N2CCN(C(=O)Cc3csc(NC(=O)Nc4ccccc4OC)n3)CC2)cc1	1.1	80.3*	-4.9	-80.3
Cc1ccc2c(c1)sc(C)[n+]2CCCS(=O)(=O)[O-]	1.7	-15.0	-5.7	15.0
O=C(COc1ccccc1)Nc1ccccc1N1CCN(c2ccccc2)CC1	-3.1	64.4	-5.9	-64.4
Cc1nc(NC(=O)c2ccccc2)sc1-c1csc(NCCc2ccccc2)n1	-1.8	76.2*	-7.2	-76.2
CCCCCCN1C=C/C(=C\C=C(C#N)C#N)c2ccccc21	5.7	75.9*	-23.9	-75.9
Nc1cc2ccncc2c2ccccc12	5.4	-12.9	23.4*	12.9
COc1ccccc1NC(=O)Nc1nc(CC(=O)Nc2cc(F)ccc2F)cs1	0.9	96.5*	-6.7	-96.5
COc1ccc(C)cc1NC(=O)CCc1c(C)nn(-c2ccc(N3CCCCC3)nn2)c1C	0.3	71.1*	-7.4	-71.1
O=C(Nc1ccc(C(=O)N2CCOCC2)cc1)c1cc(-c2cccnc2)nc2ccc(Cl)cc12	1.4	79.0*	-32.1	-79.0
CN1C=C/C(=C\c2cc[n+](C)c3ccccc23)c2ccccc21	3.1	-17.6	37.9*	17.6
CCCOc1c(Cl)cc(C(=O)Nc2ccc3c(c2)OCO3)cc1OCC	-1.7	78.3*	-8.7	-78.3
COc1cc(C(=O)Nc2cccc(NC(=O)c3cccs3)c2)cc(OC)c1OC	0.7	78.5*	-13.6	-78.5
Cc1n[nH]c(C)c1S(=O)(=O)N1CCc2ccccc21	-1.2	-16.7	-3.3	16.7
CCN(Cc1ccccc1)S(=O)(=O)c1cc2[nH]c(=O)c(=O)[nH]c2cc1C	0.8	6.0	-6.2	-6.0
CC(Oc1ccccc1)C(=O)N=C1SC2CS(=O)(=O)CC2N1Cc1ccccc1 (stereo not drawn)	-1.2	-10.8	-11.0	10.8
COc1ccc(C(=O)Nc2ccc(Nc3ccccc3)cc2)cc1[N+](=O)[O-]	0.6	55.1	-2.2	-55.1
CC(C)c1ccc(/C=N/NC(=O)c2ccc(-n3cnnn3)cc2)cc1	-0.3	84.3*	12.4	-84.3
SMILES	CDK5 p35 inh	SR-BI DiI inh	dFosB act	SR-BI uptake up
CC(C)c1c(C(=O)N/N=C/c2ccc3c(c2)OCO3)nnn1-c1nonc1N	-2.4	50.6	4.0	-50.6
NC(=O)c1ccc(-n2nc(C(F)(F)F)c3c2CCCC3)cc1	1.8	60.0	-4.4	-60.0
CCN(CC)CCCNC(=O)C(C)n1nc(C)c2sc3ccccc3c2c1=O (stereo not drawn)	-2.2	-18.5	-1.9	18.5
COC(=O)c1ccc(Nc2nc3ccc(C)cc3n3cnnc23)cc1	-0.1	26.8	-1.2	-26.8
COC(=O)c1cccc(NC(=O)Cc2nc(-c3ccccc3)sc2-c2ccc(C)cc2)c1	2.2	71.3*	-4.8	-71.3
CN=C(C)/C(C(=O)OC)=C(/O)c1c(F)cccc1F	-1.3	-7.9	-4.9	7.9
COc1cc2ccccc2cc1C(=O)NC1CCC(C)CC1 (stereo not drawn)	-1.6	70.7*	-9.3	-70.7
CCC(=O)N1CCN(c2ccc(Cl)cc2NC(=O)c2cccc([N+](=O)[O-])c2)CC1	0.3	70.8*	-13.8	-70.8
CCOC(=O)c1ccc(NC(=O)c2ccc(C)c(S(=O)(=O)N3CCOCC3)c2)cc1	1.1	87.0*	-7.7	-87.0
COc1ccc(C(=O)NNC(=O)c2ccc3ccccc3c2O)cc1	0.4	75.5*	10.5	-75.5
Cc1ccc(NC(=O)c2ccc(=O)[nH]c2)cc1S(=O)(=O)N1CCCCCC1	-0.4	79.7*	-16.8	-79.7
CCCOC(=O)c1c(-c2ccc(OC)cc2)oc2ccc(-c3ccc(OC)nc3)cc12	0.0	72.8*	0.8	-72.8
CCCCN1C(=O)/C(=C2/Sc3ccccc3N2C)S/C1=N\c1ncn[nH]1	-0.5	83.3*	-40.5	-83.3
O=C(Nc1ccccc1)C(=O)c1c[nH]c2ccccc12	1.1	-3.4	0.8	3.4
O=C(CCC(=O)Nc1cccnc1)Nc1cccnc1	0.8	-15.0	-1.9	15.0
CCOC(=O)c1ccccc1NC(=O)Cc1ccc(S(=O)(=O)N2CCCC2)s1	8.6	27.9	-9.5	-27.9
CC(C)(C)OC(=O)N1CCCC(C(=O)Nc2cccc(C(=O)N3CCOCC3)c2)C1 (stereo not drawn)	3.2	19.6	-7.5	-19.6
COc1cc2c(cc1OC)C(c1ccc(-c3ccc(Cl)c(Cl)c3)o1)=NCC2	-0.6	69.8	52.1*	-69.8
O=C(O)Cn1c(=O)c2cccn2c2ccccc21	0.9	-1.5	2.7	1.5
C=CCNC(=S)Nc1cccc2[nH]ncc12	0.0	-11.1	-3.9	11.1
O=C(CN1C(=O)c2ccccc2C1=O)Oc1ccc(Cl)cc1	-0.8	-4.7	0.6	4.7
O=CN1CCN(c2c([N+](=O)[O-])c(=O)oc3ccccc23)CC1	0.2	-30.6	5.8	30.6
COc1cccc(OCC(=O)NNC(=O)c2ccc3ccccc3c2O)c1	2.2	89.0*	-5.2	/
COc1ccc(-c2csc(NC(=O)C3CSC4(C)CCC(=O)N34)n2)cc1OC (stereo not drawn)	-1.2	28.0	-1.0	-28.0
CCOC(=O)C1(C)NC(c2ccco2)C2C(=O)N(c3ccc(C)cc3)C(=O)C21 (stereo not drawn)	1.5	-3.4	-9.9	3.4
CCOC(=O)C1=C(C)N=C2SCCC(=O)N2[C@@H]1c1cccs1	-3.8	-291.8	-7.6	291.8*
Cc1ccc(NC(=O)N2CCCC2C(=O)NCC2CCCCC2)cc1 (stereo not drawn)	-1.0	/	1.0	/
Cc1ccc(F)cc1NC(=O)CCc1c(C)nn(-c2ccc(N3CCCCC3)nn2)c1C	1.0	80.6*	-4.3	-80.6
CCC(CC)COC(=O)C1=C(C)NC(=O)NC1c1cccc([N+](=O)[O-])c1 (stereo not drawn)	-2.3	5.3	-13.2	-5.3
